Measured values taken from ChEMBL document CHEMBL1143151, “Design, synthesis and antimalarial activity of benzene and isoquinoline sulfonamide derivatives” (2008).
≈ marks a conversion by molar mass, not a printed value.

Test system: Plasmodium falciparum
Assay: Antimalarial activity against Plasmodium falciparum NF54 after 36-40 hrs
Type: functional
Outline: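 P. falciparum NF-54 kept in RPMI-1640 with 25 mM Hepes, 1% D-glucose, 0.23% sodium bicarbonate, 10% heat-inactivated human serum; D-sorbitol (5%) synchronized to ring stage. ~1% ring parasitaemia, 3% haematocrit; compound […] µg/mL, duplicate wells, 37 °C candle jar, 36–40 h. Giemsa smears scored microscopically; MIC = concentration blocking full maturation to schizonts. Pyrimethamine reference.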

Row | MIC [µg/mL] | SMILES
1 | 10 (≈ 27.7 µM) | O=[N+]([O-])c1ccc(S(=O)(=O)N2CCN(Cc3ccccc3)CC2)cc1
2 | 10 (≈ 35.2 µM) | Cc1ccc(S(=O)(=O)N2CCN(CCO)CC2)cc1
3 | 10 (≈ 29.8 µM) | COc1ccc(CCNS(=O)(=O)c2ccc(C)cc2)cc1OC
4 | 10 (≈ 30.4 µM) | O=[N+]([O-])c1ccc(S(=O)(=O)NCCCN2CCOCC2)cc1
5 | 10 (≈ 35.2 µM) | O=S(=O)(NCCCN1CCOCC1)c1ccccc1
6 | 10 (≈ 25.9 µM) | CN(CC(O)CNCc1ccccc1)S(=O)(=O)c1cccc2cnccc12 (centres undefined)
7 | 10 (≈ 30.3 µM) | Cc1ccc(S(=O)(=O)N2CCN(Cc3ccccc3)CC2)cc1
8 | 50 (≈ 156 µM) | O=S(=O)(c1cccc2cnccc12)N1CCN(CCO)CC1
9 | 10 (≈ 35 µM) | CN1CCN(S(=O)(=O)c2ccc([N+](=O)[O-])cc2)CC1
10 | 10 (≈ 21.8 µM) | COc1ccc(CCNCC(O)CN(C)S(=O)(=O)c2cccc3cnccc23)cc1OC (centres undefined)
11 | 50 (≈ 124 µM) | CN(CC(O)CNCCCn1ccnc1)S(=O)(=O)c1cccc2cnccc12 (centres undefined)
12 | 10 (≈ 23.8 µM) | CN(CC(O)CNCc1ccc(Cl)cc1)S(=O)(=O)c1cccc2cnccc12 (centres undefined)
13 | 10 (≈ 29.7 µM) | O=S(=O)(c1ccccc1)N1CCN(c2ccc(Cl)cc2)CC1
14 | 10 (≈ 26.2 µM) | O=[N+]([O-])c1ccc(S(=O)(=O)N2CCN(c3cccc(Cl)c3)CC2)cc1
15 | 50 (≈ 120 µM) | CN(CC(O)CNCCc1ccc(O)cc1)S(=O)(=O)c1cccc2cnccc12 (centres undefined)

Second part, the compound before the results:

Row | SMILES | MIC [µg/mL]
16 | O=S(=O)(c1ccccc1)N1CCN(c2ccccn2)CC1 | 10 (≈ 33 µM)
17 | O=[N+]([O-])c1ccc(S(=O)(=O)N2CCN(c3ccccn3)CC2)cc1 | 10 (≈ 28.7 µM)
18 | O=S(=O)(c1ccccc1)N1CCN(CCO)CC1 | 10 (≈ 37 µM)
19 | CN(CC(O)CNCCc1c[nH]c2ccccc12)S(=O)(=O)c1cccc2cnccc12 (centres undefined) | 10 (≈ 22.8 µM)
20 | CN(CC(O)CNCc1ccco1)S(=O)(=O)c1cccc2cnccc12 (centres undefined) | 10 (≈ 26.6 µM)
21 | CN(CC(O)CNCc1ccc(Cl)cc1Cl)S(=O)(=O)c1cccc2cnccc12 (centres undefined) | 2 (≈ 4.4 µM)
22 | Cc1ccc(S(=O)(=O)N2CCN(c3ccc(Cl)cc3)CC2)cc1 | 10 (≈ 28.5 µM)
23 | COc1ccc(CCNS(=O)(=O)c2ccccc2)cc1OC | 10 (≈ 31.1 µM)
24 | Cc1ccc(S(=O)(=O)NCCCn2ccnc2)cc1 | 10 (≈ 35.8 µM)
25 | O=[N+]([O-])c1ccc(S(=O)(=O)N2CCN(CCO)CC2)cc1 | 10 (≈ 31.7 µM)
26 | NCCN1CCN(S(=O)(=O)c2cccc3cnccc23)CC1 | 10 (≈ 31.2 µM)
27 | CN(CC(O)CNCc1ccccc1Cl)S(=O)(=O)c1cccc2cnccc12 (centres undefined) | 10 (≈ 23.8 µM)
28 | CN1CCN(S(=O)(=O)c2ccccc2)CC1 | 10 (≈ 41.6 µM)
29 | Cc1ccc(S(=O)(=O)NCCCN2CCOCC2)cc1 | 10 (≈ 33.5 µM)
30 | Cc1ccc(S(=O)(=O)N2CCN(C)CC2)cc1 | 10 (≈ 39.3 µM)
31 | CN(CC(O)CNCc1ccc(Cl)c(Cl)c1)S(=O)(=O)c1cccc2cnccc12 (centres undefined) | 2 (≈ 4.4 µM)
32 | COc1ccc(CCNS(=O)(=O)c2ccc([N+](=O)[O-])cc2)cc1OC | 10 (≈ 27.3 µM)
33 | COc1ccc(CCNCC(O)CN(C)S(=O)(=O)c2cccc3cnccc23)cc1 (centres undefined) | 10 (≈ 23.3 µM)
34 | CCc1nc(N)nc(N)c1-c1ccc(Cl)cc1 [PYRIMETHAMINE] | 10 (≈ 40.2 µM)
